# The list is not random: actives were taken first. Their share in the collection is about 2%.
# ATG4B inhibitor: ATG4B (human) cysteine protease inhibition | Q9Y4P1 | ATG4B cleavage of LC3-PLA2, NBD-HPC fluorescence, 1 h | inhibition, % at 8.33 µM | 340,000 compounds, 0.51% hits | AID 504462
# TPT1 inhibitor: blocks Candida albicans tRNA 2'-phosphotransferase | inhibition, % at 5 µM | 300,000 compounds, 0.81% hits | recombinant caTPT1, FP RNA substrate dephosphorylation;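 active = inhibition above the mean of all tested compounds plus 3 SD, set per screening campaign, cut at about 24% in these data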;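 also: plate controls were DMSO alone for no effect and ferristatin control at 100 nM for full effect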
# HNF4A DNA FP: change in binding of human HNF4 alpha to DNA; activity change, % at 10 µM; AID 1224865; 360,000 compounds, 0.3% hits; HNF4a-FITC DNA binding, fluorescence polarization, 1 h; in the data active = activity change above about 30%, passing the limit was not always enough
# SENP1 FRET inh: blocks the human SENP1 SUMO protease catalytic domain; Q9P0U3; recombinant SENP1 catalytic domain, CyPet-SUMO1-YPet FRET cleavage; inhibition, % at 10 µM; 360,000 compounds, 0.21% hits; AID 624204;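 active = inhibition at least 30% at 10 µM, raw YFP signal under a set limit, fluorescence ratio 0.5 to 1.5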;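 also: 0% = enzyme with DMSO and 100% = no enzyme wells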
# Target sequence (Q9P0U3 419-644 limits assumed): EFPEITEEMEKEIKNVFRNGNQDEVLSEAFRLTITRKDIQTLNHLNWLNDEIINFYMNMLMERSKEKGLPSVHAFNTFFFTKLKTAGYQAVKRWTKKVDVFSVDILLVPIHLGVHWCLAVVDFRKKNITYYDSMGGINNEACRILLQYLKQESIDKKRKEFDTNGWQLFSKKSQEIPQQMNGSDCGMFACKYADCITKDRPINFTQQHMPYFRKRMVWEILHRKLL
#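 System: Recombinant human SENP1 catalytic domain, His6-tagged | Incubation: Enzyme reaction for 50 min at room temperature, dark | Medium: Tris pH 8 with BME, BSA, NP40 and catalase | Also added: 25 nM SUMO1 FRET substrate | Compound: 10 µM single point, 0.5% DMSO | Measured by: FRET fluorescence in CFP and YFP emission channels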
# Rpn11 block: inhibitors of human proteasome Rpn11. O00487. human 26S proteasome, Ub4-pepOG fluorescence polarization; 20S core pre-blocked with epoxomicin. inhibition, % at 20 µM. 360,000 compounds, 0.59% hits. AID 588493;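 active = inhibition at 20 µM, scaled to each plate's controls, above about 33%, limit read from the data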
# CSN inh: inhibitors of human CSN-mediated cullin deneddylation | 360,000 compounds, 0.38% hits | inhibition, % at 12.5 µM | Q92905 | Purified CSN, SCF-Nedd8-OG deneddylation, fluorescence polarization;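 active = pattern-corrected inhibition above about 35%, with an unprinted fluorescence ratio check between 0.5 and 1.5, limit read from the data, passing the limit was not always enough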;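 also: 0% = enzyme with substrate and 100% = substrate without enzyme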
# Target sequence (Q92905 whole entry, looked up, one chain of several): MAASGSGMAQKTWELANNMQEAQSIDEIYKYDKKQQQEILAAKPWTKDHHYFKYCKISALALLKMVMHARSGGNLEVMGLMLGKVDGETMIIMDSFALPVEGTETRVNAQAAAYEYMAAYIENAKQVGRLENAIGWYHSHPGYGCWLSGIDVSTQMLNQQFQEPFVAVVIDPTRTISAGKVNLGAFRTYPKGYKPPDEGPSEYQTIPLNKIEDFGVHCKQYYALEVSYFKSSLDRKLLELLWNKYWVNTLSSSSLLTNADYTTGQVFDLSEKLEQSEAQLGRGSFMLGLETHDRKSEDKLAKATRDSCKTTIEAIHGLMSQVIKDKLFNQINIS
#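 Material: purified human Csn5 enzyme expressed in HEK293T cells / Medium: Tris buffer pH 7.5, NaCl, DTT, Tween-20, trehalose, ovalbumin / Compound dosing: 12.5 µM single point / Schedule: 90 min incubation of compound, enzyme and substrate at room temperature / Signal: fluorescence polarization of the substrate / Control set: no-enzyme wells high, enzyme-with-substrate wells low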
# ATG4B conf: ATG4B (human) inhibition, single-dose confirmed; shares compounds with ATG4B inhibitor; ATG4B protease fluorescent substrate cleavage assay; inhibition, % at 8.33 µM; 320 compounds, 92% hits; AID 504757; in the data active = inhibition above about 39%
# PLA2 ctr: PLA2 (human) inhibition in ATG4B counter-screen; shares compounds with ATG4B inhibitor; purified PLA2, NBD-C6-HPC fluorescence, 45 min; inhibition, % at 8.33 µM; 1,600 compounds, 66% hits; in the data active = inhibition above about 50%
# Target sequence (P04054 whole entry, looked up): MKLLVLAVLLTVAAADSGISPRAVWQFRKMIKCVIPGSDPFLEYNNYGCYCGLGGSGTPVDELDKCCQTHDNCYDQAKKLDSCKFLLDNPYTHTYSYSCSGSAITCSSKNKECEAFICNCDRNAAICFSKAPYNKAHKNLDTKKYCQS
# Rpn11 confirm: confirmation of human proteasome Rpn11 inhibitors | purified human 26S proteasome, Ub4-pepOG fluorescence polarization; proteasome pretreated with epoxomicin | shares compounds with Rpn11 block | 1,900 compounds, 29% hits | inhibition, % at 20 µM
# MMP-2 counter-1: blocks human MMP-2, flagging nonselective RPN11 hits; shares compounds with Rpn11 block; recombinant MMP-2, FRET peptide cleavage fluorescence; inhibition, % at 20 µM; 1,900 compounds, 4% hits;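 also: human MMP-2 activated beforehand with APMA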
# Thrombin FP: counter-screen for RPN11 inhibitors: inhibition of bovine thrombin; bovine thrombin cleavage of Ub4-pepOG, fluorescence polarization; shares compounds with Rpn11 block; 1,900 compounds, 13% hits; inhibition, % at 20 µM; AID 602333;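 active = mean inhibition at least 40% at 20 µM, or signal 3 deviations below plate average, so some actives read negative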;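 also: plate controls were thrombin with DMSO for no effect and buffer wells lacking thrombin for full effect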
# CSN5 deneddyl: Csn5 (human) deneddylation inhibition, single-concentration validation | shares compounds with CSN inh | Csn5 deneddylation of SCF-Nedd8OG, fluorescence polarization, 90 min | inhibition, % at 16.6 µM | 540 compounds, 62% hits | AID 720654; in the data active = inhibition above about 50%;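 also: 0% = DMSO with enzyme and 100% = no enzyme wells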
# MMP-2 counter-2: MMP-2 (human) inhibition, counter-screen for CSN hits. 540 compounds, 33% hits. recombinant MMP-2, FRET substrate fluorescence, 60 min. inhibition, % at 16.6 µM. shares compounds with CSN inh. AID 720655;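 active = corrected plate-normalized z-score of 5 or more, or -5 or less, or inhibition of 15% or more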;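 also: plate controls were DMSO wells with enzyme for no effect and buffer wells lacking MMP-2 for full effect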
# Thrombin cntr: blocks bovine thrombin in a CSN deneddylation counter-screen; inhibition, % at 16.6 µM; bovine thrombin cleavage of Ub4-pepOG, fluorescence polarization; shares compounds with CSN inh; 540 compounds, 49% hits;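 active = inhibition at or above a set limit, with a fluorescence interference ratio between 0.5 and a set maximum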
# * hit, by the source's call; nt = no result given. Rule as the data show it, unless noted: active = inhibition above about 40%; inactive = the rest.
SMILES,ATG4B inhibitor,TPT1 inhibitor,HNF4A DNA FP,SENP1 FRET inh,Rpn11 block,CSN inh,PLA2 ctr,others
CC[C@H](C)/C=C(C)/C=C/C1=CC2=C(Cl)C(=O)[C@](C)(OC(C)=O)C(=O)C2=CO1,55.1*,nt,-5.7,-16.2,20.9,42.1,71.0*,
Cc1cccc(-n2c(-c3cccs3)nc3ccccc3c2=O)c1,49.2*,-1.1,6.2,1.1,-17.0,-0.1,45.8,ATG4B conf=58.3*
CCOCCCn1c(N)c(C(=O)Nc2sc3c(c2C(=O)OC)CCCC3)c2nc3ccccc3nc21,-1.6,3.6,14.1,-27.2,-1.0,52.0*,nt,CSN5 deneddyl=92.7*;MMP-2 counter-2=0.2;Thrombin cntr=1.3
CCC1(Oc2ccccc2)C(=O)NC(=O)NC1=O,3.3,nt,2.8,2.3,0.4,-2.6,nt,
COC(=O)C1=C(c2ccc(F)cc2OCc2ccccc2)C[C@@H]2CC[C@H]1N2C(=O)NCc1ccccc1Cl,42.6*,nt,-3.1,2.7,3.2,0.6,62.2*,
COC(/C(C)=C/C=C/C(C)=C/c1coc(C)n1)C(C)C1CC(O)C2(C)OC2C=CC(C)C2CC(CC(=O)O2)CC2OC2C(=O)O1 (configuration not stated),-7.6,nt,-0.2,-7.9,6.4,-0.8,nt,
CCN1C[C@]2(CO)CC[C@H](OC)[C@@]34C5C[C@H]6[C@H](OC)C5[C@](O)(C[C@H]6OC)[C@@](O)(C(OC)C23)[C@@H]14 (some centres not stated),-5.5,-1.1,-1.8,-1.7,-3.4,0.6,nt,
CCOc1ccc(-n2c(-c3cccs3)nc3ccccc3c2=O)cc1,49.5*,-2.5,1.2,-1.7,2.0,-8.2,52.1*,
COc1ccc(N2C(=O)NC(=O)/C(=C\c3cn(CC(=O)N4CCOCC4)c4ccccc34)C2=O)c(OC)c1,-1.7,11.9,2.0,-1.6,10.1,1.1,nt,
Cc1cc(/C=C2/C(=O)NC(=O)N(c3ccc(Br)cc3)C2=O)c(C)n1C,-2.4,12.5,2.9,-4.8,51.6*,12.8,nt,Rpn11 confirm=6.3;MMP-2 counter-1=4.6;Thrombin FP=-57.3
CCn1nc(/C=C/c2ccccc2)nc2c(=O)n(C)c(=O)nc1-2,86.8*,nt,107.3*,20.3,10.9,59.2*,8.7,ATG4B conf=23.6;CSN5 deneddyl=8.6;MMP-2 counter-2=3.4;Thrombin cntr=-29.9
ClCCN(CCCl)c1ccc(C2=NCCc3ccccc32)cc1,40.1*,nt,-1.1,-1.3,-5.6,-3.9,56.9*,
Cc1cc(OCC(=O)NCC(O)c2ccccc2)c2c3c(c(=O)oc2c1)CCCC3 (configuration not stated),52.3*,2.3,2.2,2.2,-5.1,1.8,55.5*,
O=c1c2ccccc2nc(SCC2CCCCO2)n1-c1ccccc1 (configuration not stated),49.8*,0.1,0.8,2.9,5.0,3.5,38.2,
CN1C(=O)C(=Cc2ccccc2OCc2ccccc2Cl)C(=O)N(C)C1=O,50.3*,-3.8,1.4,0.1,-1.7,2.7,51.8*,
CCC1CN1P(=O)(Oc1ccc(Cl)cc1)N1CC1CC (configuration not stated),-7.6,nt,1.1,-0.1,6.0,-1.7,nt,
Nc1ccccc1C(=O)OCCc1ccccc1,11.1,nt,4.3,0.0,-6.6,0.7,nt,
COc1ccc(C2NCCc3[nH]cnc32)cc1 (configuration not stated),-6.3,-0.5,1.6,2.5,-9.6,-0.5,nt,
Cc1ccc(Cn2cc(C=O)c(-c3ccc(C)cc3)n2)cc1,63.2*,0.2,2.0,-2.6,37.1*,-4.8,60.0*,Rpn11 confirm=3.3;MMP-2 counter-1=3.1;Thrombin FP=-16.1
O=C(N/N=C/c1c(O)n(CCc2ccc(F)cc2)c(=O)[nH]c1=O)c1ccccc1,-8.1,6.8,3.4,-21.6,38.6*,6.0,nt,Rpn11 confirm=18.2;MMP-2 counter-1=-29.8;Thrombin FP=-16.5
COCCO[C@H]1CCC2C3CC=C4C[C@@H](O)CC[C@]4(C)C3CC[C@@]21C (some centres not stated),-2.1,nt,-1.6,-0.7,3.6,2.8,nt,
COC(=O)C1=C(c2cccc(OCc3ccccc3)c2)C[C@@H]2CC[C@H]1N2C(=O)NCCN1CCOCC1,4.7,nt,-2.1,0.0,9.0,-0.6,nt,
C#C[C@]1(O)CCC2C3C(CC[C@@]21C)[C@@]1(C)CC[C@@H](O)CC1=C[C@H]3O (some centres not stated),-5.6,nt,-2.9,2.8,-5.6,-3.0,nt,
CC12CC(=O)C3C(CCC4CC(=O)C=CC43C)C1CCC2=O (configuration not stated),-5.9,nt,-1.1,2.6,2.9,2.1,nt,
C1CC2OC2CC1C1CO1 (configuration not stated),1.7,nt,-2.8,0.4,11.0,-1.6,nt,
SMILES,ATG4B inhibitor,TPT1 inhibitor,HNF4A DNA FP,SENP1 FRET inh,Rpn11 block,CSN inh,PLA2 ctr,others
Cc1nn(CC(C)C)c(Cl)c1C(=O)NC1CCCCC1,1.0,nt,2.8,0.9,-7.3,2.2,nt,
CCCCOc1nc2ccccc2c(=O)n1-c1ccccc1,40.6*,2.8,-1.4,1.8,-1.0,3.5,48.8,
O=C(NN=Cc1ccc(N(CCCl)CCCl)cc1)C(=O)c1c[nH]c2ccccc12,-9.8,nt,7.9,14.3,51.7*,6.2,nt,Rpn11 confirm=57.2*;MMP-2 counter-1=13.7;Thrombin FP=34.3
CCOc1cccc(CNCCc2c(C)[nH]c3ccc(OC(F)(F)F)cc23)c1O,-5.9,4.2,0.6,-2.3,0.3,-2.2,nt,
C[C@]12CCC3C(C(=O)C[C@H]4C[C@@H](O)CC[C@]34C)C1CCC2=O (some centres not stated),-3.3,nt,0.0,-0.7,-1.1,-2.6,nt,
CCCOP(=O)(OCCC)C(NC(=O)c1cc(OC)c(OC)c(OC)c1)c1ccccc1 (configuration not stated),-6.8,-2.5,128.8*,3.4,139.6*,-6.6,nt,Rpn11 confirm=2.1;MMP-2 counter-1=-26.4;Thrombin FP=-1.6
